# RGS4 block = inhibitors of human RGS4; B-score at 10 µM; P49798; hit rate 0.45% among 310,000; HEK293 M3R/RGS4 inducible, Fluo-4 calcium flux; active compounds read high; triggered by carbachol at its EC20;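 active = B-score, a plate-corrected calcium signal, over three deviations above library mean, with baseline fluorescence within five deviations of library mean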;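 note: RGS4 expression induced by doxycycline in cells with stable M3 receptor; B-score is computed from the integrated fluorescence ratio over baseline after carbachol; higher B-score means a larger calcium signal and so more RGS4 inhibition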
# Target sequence (P49798 whole entry, looked up): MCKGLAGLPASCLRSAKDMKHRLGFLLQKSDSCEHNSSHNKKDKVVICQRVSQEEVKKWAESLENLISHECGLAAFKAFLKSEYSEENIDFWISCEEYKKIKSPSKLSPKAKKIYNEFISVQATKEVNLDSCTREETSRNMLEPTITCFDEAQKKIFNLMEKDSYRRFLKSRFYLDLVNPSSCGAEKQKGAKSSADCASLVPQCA
# MrgX1 allo act = allosterically activates human MrgX1 receptor signaling; Q96LB2; MrgX1-HEK293, Fluo-4 calcium flux, FDSS; active compounds read high; B-score at 10 µM; hit rate 0.63% among 310,000; AID 588675;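 active = plate-corrected calcium response at least 3 library SD above typical, normal starting fluorescence, not activating the receptor alone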;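 note: compound read alongside a low EC10 to EC30 dose of BAM8-22 agonist; peak minus trough fluorescence over baseline measured at the second addition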
# Target sequence (Q96LB2 whole entry, looked up): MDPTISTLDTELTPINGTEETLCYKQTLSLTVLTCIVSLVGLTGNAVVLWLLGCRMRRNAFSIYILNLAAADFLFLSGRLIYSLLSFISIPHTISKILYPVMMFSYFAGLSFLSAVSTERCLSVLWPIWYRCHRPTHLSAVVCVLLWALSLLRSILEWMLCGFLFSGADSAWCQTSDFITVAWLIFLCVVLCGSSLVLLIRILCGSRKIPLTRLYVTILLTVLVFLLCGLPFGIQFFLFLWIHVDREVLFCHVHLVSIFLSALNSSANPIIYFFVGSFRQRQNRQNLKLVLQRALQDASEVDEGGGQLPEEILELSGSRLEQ
# RGS4 pot = RGS4 potentiation or activation; HEK293 M3R/inducible RGS4, carbachol calcium flux Fluo4; active compounds read low; B-score at 10 µM; hit rate 0.92% among 310,000;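 active = B-score of the integrated calcium signal more than 4 SD below the library mean, with starting fluorescence not abnormally high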;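 note: negative B-score means reduced calcium response which marks RGS4 activation or potentiation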
#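 System: HEK293 FlpIn-TREx cells, stable M3R, doxycycline-inducible RGS4. Timing: overnight RGS4 induction, 30 min dye load 37 °C, 20 min compound RT. Also added: carbachol, ECmax concentration. Measured by: Fluo4 fluorescence kinetic imaging of calcium. Evaluation: integrated calcium ratio converted to B score.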
# MrgX1 agonist = agonists of human MrgX1 receptor; MrgX1-HEK293 cells, Fluo-4 calcium fluorescence, agonist mode; active compounds read high; B-score at 10 µM; hit rate 0.44% among 310,000; Q96LB2; AID 588627;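 active = calcium response B-score plate-corrected fluorescence ratio at least 3 library SD, with starting fluorescence B-score inside 5 SD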
#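 Assay system: stable human MrgX1 HEK293 cell line. Quantity: 15,000 cells per well. Schedule: cells plated overnight, dye loaded 0.5 h 37 °C, 0.5 h room temperature. Detection: Fluo-4 NW calcium-flux fluorescence, kinetic read. Read-out basis: peak-minus-minimum fluorescence over baseline, converted to B scores. Control set: positive and negative control wells on each plate.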
# MrgX1 antagonist = antagonists of human MrgX1 receptor. MRGX1-HEK293 calcium flux, Fluo-4, BAM8-22 antagonism; active compounds read low. B-score at 10 µM. hit rate 1.3% among 310,000. AID 588676;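 active = calcium-response B-score plate-corrected more than 3 library SD below zero, starting fluorescence within 5 deviations, no agonist response on first addition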;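 note: peak minus trough fluorescence over baseline after final BAM8-22 challenge near maximal dose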
# MrgX1 allo conf = reconfirmed allosteric activator of human MrgX1 receptor; shares compounds with MrgX1 allo act; MrgX1-HEK293, Fluo-4 calcium fluorescence, FDSS; activation (ratio percentage), % at 10 µM; hit rate 13% among 1,200; AID 602413;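 active = ratio at least 3 SD above the weak peptide control, stable starting fluorescence, no direct agonism earlier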;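 note: compound followed by low BAM8-22 agonist challenge near EC20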
# MrgX1 antag conf = confirmation of human MrgX1 receptor antagonists; shares compounds with MrgX1 antagonist; MrgX1-HEK293, BAM8-22 calcium flux, Fluo-4; active compounds read low; remaining BAM8-22 calcium response % of control (active compounds read low), % at 10 µM; hit rate 19% among 2,300;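 active = remaining agonist calcium response no higher than 100% minus 3 SD of agonist-only control wells, with starting fluorescence near control levels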;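 note: agonist BAM8-22 given at a near maximal EC90 to ECmax level; peak minus minimum fluorescence divided by baseline after agonist addition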
# HEK293 Ca flux = activity in parental HEK293 cells lacking MrgX1 | shares compounds with MrgX1 antagonist | Fluo-4 calcium fluorescence, FDSS | fluorescence ratio F(max-min)/F0 at 10 µM | hit rate 2% among 4,000 | AID 624111;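 active = duplicate-averaged calcium fluorescence ratio at least three times the standard deviation of buffer wells, a nonspecific response in parental cells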
# HEK293 Ca counter = counter-screen for MrgX1 allosteric activators: effect in parental HEK293 cells; shares compounds with MrgX1 antagonist; parental HEK293 calcium flux, Fluo-4 fluorescence ratio; active compounds read high; fluorescence ratio F(max-min)/F0 at 10 µM; hit rate 0.4% among 4,000; AID 624114;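 active = calcium fluorescence ratio, averaged over duplicates, at least 3 SD of the buffer-well ratio, meaning a nonspecific response in receptor-free cells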;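 note: untransfected parental HEK293 lacking MrgX1 used as counterscreen for MrgX1 allosteric activators; fluorescence change taken during the second addition on a kinetic imager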
# HEK293 Ca cntr2 = activity in parental HEK293 cells lacking MrgX1 receptor; shares compounds with MrgX1 antagonist; Fluo-4 calcium fluorescence (FDSS); active compounds read high; fluorescence ratio F(max-min)/F0 at 10 µM; hit rate 8.7% among 4,000;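 active = calcium fluorescence ratio at least three times the spread of buffer wells, meaning a non-specific response in parental cells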
# A number is an active result; - = inactive; . = not tested or not shown. Only some compounds are listed: those with a hit (about 3.5% of all), similar ones and a draw of the others.
SMILES,RGS4 block,MrgX1 allo act,RGS4 pot,MrgX1 agonist,MrgX1 antagonist,MrgX1 allo conf,HEK293 Ca flux,HEK293 Ca counter,HEK293 Ca cntr2,others
O=C(CN1C(=O)C2C3CC(C(Br)C3Br)C2C1=O)N1CCN(Cc2ccccc2)CC1 (stereo not given),-,7.75,-,-,-,-,-,-,-,
COc1ccc(CC(=O)NC(=S)Nc2cccc(CO)c2)cc1,-,7.2,-,-,-,-,-,-,-,
CCOC(=O)C1C(=O)NC(N2CCCCC2)=NC1c1ccccc1 (stereo not given),-,8.9,-,-,-,-,-,-,-,
S=C(NCc1cccnc1)Nc1ccc(Oc2ccccc2)cc1,-,-,-,-,-,.,.,.,.,
Cc1ccn2cc(-c3ccc(Br)cc3)nc2c1,-,14.7,-,-,-,-,-,-,-,
O=C(NC(=S)NNC(=O)c1ccccc1O)c1ccc(F)cc1,-,-,-,-,-,.,.,.,.,
Cc1ccc(Nc2cc(C)nc3c(C)cccc23)cc1,-,7.3,-,-,-,-,-,-,-,
Cc1ccc(CN2CCSc3ccc(C(=O)NC4CCCC4)cc32)cc1,-,9.4,-,-,-,-,-,-,-,
COc1cccc2cc(C(=O)NCCc3ccccc3)oc12,-,-,-,-,-,.,.,.,.,
C[C@@H]1C2CC(C/C2=N\NC(=O)c2ccncc2)C1(C)C (stereo not given in full),-,-,-,-,-,.,.,.,.,
CC(C)(C)c1ccc(-c2noc(-c3ccc4c(c3)CCO4)n2)cc1,-,7.4,-,-,-5,-,-,-,-,MrgX1 antag conf=-
N#C/C(=N/Nc1ccc(OC(F)(F)F)cc1)C(N)=S,-,-,-,-,-,.,.,.,.,
COc1ccc(NC(=O)Oc2cc(C)ccc2C(C)C)cc1,-,-,-,-,-,.,.,.,.,
O=C(C(NS(=O)(=O)c1cccs1)c1ccccc1)N1CCN(c2ccccc2)CC1 (stereo not given),-,21,-,-,-,-,-,-,-,
C/C(=C\C(=O)c1ccccc1)NCc1ccc(F)cc1,-,7.43,-,-,-,-,-,-,-,
CC1(C)CC2CC(C)(CN2c2ncnc3ccccc23)C1 (stereo not given),-,25,-,-,-,25%,-,-,-,
COc1ccc(CNC(=O)C2CCN(S(=O)(=O)c3cccc4nonc34)CC2)cc1,-,-,-,-,-,.,.,.,.,
COc1cc(-c2noc(C)c2-c2ccc(N(C)C)nc2)cc(OC)c1OC,-,7.7,-,-,-5,-,-,-,-,MrgX1 antag conf=-
NC(=O)COC(=O)CC12CC3CC(CC(Br)(C3)C1)C2,-,-,-,-,-,.,.,.,.,
Cc1ccc(NC(=O)CNc2cccc(C)c2C)c(C)c1,-,16,-,-,-,9.1%,-,-,-,
CCCC(=O)Nc1c(-c2ccccc2Cl)c(=O)c2ccccc2n1C,-,-,-,-,-,.,.,.,.,
CCOCCn1c(=O)c2c(nc3n2CCCN3CCc2ccccc2)n(C)c1=O,-,-,-,-,-,.,.,.,.,
COc1ccc(C)cc1NC(=O)C1CCN(S(=O)(=O)c2ccc3c(c2)NC(=O)CO3)CC1,-,7.6,-,-,-,-,-,-,-,
COc1ccccc1NC(=O)c1ccccc1NS(=O)(=O)c1cccs1,-,54,-,-,-,29%,-,-,-,
Cn1nc(C(=O)NCc2ccccc2)c2ccccc2c1=O,-,-,-,-,-,.,.,.,.,
SMILES,RGS4 block,MrgX1 allo act,RGS4 pot,MrgX1 agonist,MrgX1 antagonist,MrgX1 allo conf,HEK293 Ca flux,HEK293 Ca counter,HEK293 Ca cntr2,others
O=C(c1ccccc1Cl)N(Cc1ccc(Br)cc1)N1C(=O)CCCC1=O,-,-,-,-,-,.,.,.,.,
COc1ccc(CN2CCC(n3nccc3NC(=O)CCc3ccccc3)CC2)c(C)c1C,-,.,-,.,.,.,.,.,.,
O=C(O)C1Sc2[nH]c(=O)sc2C2c3cc(Br)ccc3OC(=O)C12 (stereo not given),-,6.5,-,-,-,-,-,-,-,
CCN1CC2=C(OC(N)=C(C#N)C2c2cccs2)/C(=C/c2cccs2)C1 (stereo not given),-,8.2,-,-,-,-,-,-,-,
C/C(CC1CC2=C(CC1(C)C)C(C)(C)CCC2)=N\NC(N)=S (stereo not given),-,-,-,-,-,.,.,.,.,
Cc1nc2c(-c3ccccc3)cnn2c(N)c1-c1ccccc1,-,-,-,-,-,.,.,.,.,
CCN(CC)S(=O)(=O)c1cc(C(=O)OCC(=O)Nc2cccc(Br)c2)ccc1F,-,-,-,-,-,.,.,.,.,
CC(C)(CNC(=O)c1ccc(NS(=O)(=O)c2ccc(F)cc2)cc1)N1CCOCC1,-,-,-,-,-,.,.,.,.,
CCC(=O)N(c1ccc(C(=O)O)cc1)c1nc(-c2ccc(OC)cc2)c(C)s1,-,6.5,-,-,-,-,-,-,-,
COc1ccc(OC)c2sc(N(CCN(C)C)C(=O)c3cc(Cl)sc3Cl)nc12,-,21,-,-,-,-,-,-,-,
COc1ccc(OC2CCN(S(=O)(=O)c3ccc(C(C)=O)cc3)CC2)cc1,-,-,-,-,-,.,.,.,.,
CC(CCc1ccc(O)cc1)NC1c2ccccc2-c2ccccc21 (stereo not given),-,7.1,-,-,-,-,-,-,-,
CC12CCC(C(=O)Nc3nc4ccc(Br)cc4s3)(OC1=O)C2(C)C (stereo not given),-,16.5,-,-,-,6.5%,-,-,-,
CCOC(=O)C1=C(COC(=O)c2ncc(Cl)c(Cl)c2Cl)NC(=O)NC1C (stereo not given),-,-,-,-,-,.,.,.,.,
Cc1ccc(CNc2nc(-c3cccnc3)nc3ccccc23)cc1,-,-,-,-,-,.,.,.,.,
O=C(COC(=O)[C@H](Cc1ccccc1)N1C(=O)c2ccccc2C1=O)Nc1ccc2c(c1)OCO2,-,-,-,-,-,.,.,.,.,
COc1ccc(/C=C2\SC(=S)N(CC(=O)NC3C=CS(=O)(=O)C3)C2=O)cc1 (stereo not given),-,-,-,-,-,.,.,.,.,
CCN(CC)S(=O)(=O)c1cccc(NC(=O)COC(=O)C2CC3C=CC2C3)c1 (stereo not given),-,6.52,-,-,-,-,-,-,-,
NC(=S)Nc1cccc(Cl)c1,-,-,-,-,-,.,.,.,.,
Cc1cccc(Nc2nc(N)nc(CSc3nccc(C)n3)n2)c1,-,-,-,-,-,.,.,.,.,
O=C(CN1C(=O)C(=O)c2ccccc21)c1ccccc1,-,-,-,-,-,.,.,.,.,
Cn1c2c(c(=O)n(C)c1=O)C(c1ccccc1OC(F)F)C1=C(CCCC1=O)N2 (stereo not given),-,-,-,-,-,.,.,.,.,
COc1ccccc1CN(C)CC(=O)Nc1ccccc1-c1ccccc1,-,10,-,-,-,-,-,-,-,

# Compound activity deposited in PubChem BioAssay by Johns Hopkins Ion Channel Center.
